DDE Tn7 FP inh – inhibitors of Tn7 peptide binding to fibrin DD(E), primary screen, biochemical, fluorescence polarization, human fibrin, Tn7 probe; Fibrinogen beta chain (Homo sapiens), P02675; FP displacement of FITC-Tn7 peptide from fibrin DD(E); 0% = median of compound wells per plate; inhibition, % at 8.3 µM; 370,000 compounds, 0.13% hits; AID 720508, 2013;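 active means inhibition above the mean of compounds falling within the control limits plus 3 SD of them, cut at about 14% in these data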
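System: human fibrin DD(E); quantity: Fibrin-DD(E) at 2 µM final; also added: fluorescent Tn7 probe at 0.1 µM; compound dosing: single nominal test concentration of 8.3 µM per compound; schedule: 10 min preincubation, 3 h with tracer, room temperature; detection: fluorescence polarization of the labelled Tn7 tracer; repeats: one replicate per compound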
UHRF1 MBD2 ctr – UHRF1 methylated DNA binding inhibitors, primary screen, counter-screen for MBD2 inhibitor project, biochemical, TR-FRET, human UHRF1, single concentration. inhibition, % at 4.4 µM. 370,000 compounds, 0.75% hits. UHRF1 binding to methylated oligo. E3 ubiquitin-protein ligase UHRF1 (Homo sapiens), Q96T88. AID 687016, 2013; in the data active means inhibition above about 21%;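 further: UHRF1 SRA domain binding a hemimethylated CpG hairpin DNA probe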
Target sequence (Q96T88 whole entry, looked up, the tested form may be a part): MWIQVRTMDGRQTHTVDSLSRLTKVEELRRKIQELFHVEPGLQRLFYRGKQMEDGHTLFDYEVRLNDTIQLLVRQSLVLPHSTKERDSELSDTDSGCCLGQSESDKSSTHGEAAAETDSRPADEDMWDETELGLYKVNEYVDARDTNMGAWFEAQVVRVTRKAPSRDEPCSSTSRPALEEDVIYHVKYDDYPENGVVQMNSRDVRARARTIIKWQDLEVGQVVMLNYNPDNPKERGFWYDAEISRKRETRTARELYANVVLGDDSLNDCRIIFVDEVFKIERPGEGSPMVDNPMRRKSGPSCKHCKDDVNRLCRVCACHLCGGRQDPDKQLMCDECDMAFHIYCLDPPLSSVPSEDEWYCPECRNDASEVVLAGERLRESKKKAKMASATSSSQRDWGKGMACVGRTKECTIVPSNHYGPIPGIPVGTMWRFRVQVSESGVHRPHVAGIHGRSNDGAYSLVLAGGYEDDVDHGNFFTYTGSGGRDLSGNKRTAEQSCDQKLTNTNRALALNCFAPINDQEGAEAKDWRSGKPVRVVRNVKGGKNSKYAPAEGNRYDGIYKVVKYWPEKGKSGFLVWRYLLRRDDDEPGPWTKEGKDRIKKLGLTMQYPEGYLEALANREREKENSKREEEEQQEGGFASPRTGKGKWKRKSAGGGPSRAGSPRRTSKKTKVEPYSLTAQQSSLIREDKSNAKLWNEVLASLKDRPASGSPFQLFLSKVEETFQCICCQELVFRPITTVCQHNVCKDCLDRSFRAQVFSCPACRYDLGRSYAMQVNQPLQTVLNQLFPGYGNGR
Tn6 DDE FP – inhibitors of Tn6 peptide binding to fibrin DD(E), primary screen, biochemical, fluorescence polarization, human fibrin, Tn6 probe. 370,000 compounds, 0.21% hits. inhibition, % at 8.3 µM. Fibrin DD(E) TRITC-Tn6 fluorescence polarization displacement. Fibrinogen beta chain (Homo sapiens), P02675;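 active means inhibition above a per-campaign cutoff: mean of compounds within control limits plus 3 SD, cut at about 15% in these data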
MBD2 inh – inhibitors of MBD2 binding to methylated DNA, primary screen, biochemical, TR-FRET, DNA-binding domain, human. MBD2 binding to methylated oligonucleotide. inhibition, % at 4.4 µM. 370,000 compounds, 0.31% hits. AID 686964, 2013; in the data active means inhibition above about 13%
LEDGF integ inh – blockers of LEDGF/p75-dependent integrase strand transfer – biochemical, TR-FRET, high throughput, primary screen; 370,000 compounds, 0.64% hits; inhibition, % at 3.7 µM; AID 743269, 2014; TR-FRET IN-LEDGF/p75 DNA integration, Eu/Cy5;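 active means inhibition above the screen-wide mean plus 3 SD, cut at about 13% in these data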;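 further: signal is the Cy5 over europium emission ratio at 671 and 618 nm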
TDP2 absorb – human TDP2 enzyme inhibitors, primary screen, biochemical, epi absorbance, recombinant enzyme. 370,000 compounds, 0.34% hits. inhibition, % at 12.8 µM. Tyrosyl-DNA phosphodiesterase 2 (Homo sapiens), O95551. T5PNP hydrolysis, p-nitrophenol absorbance 415 nm. AID 720702, 2013;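 active means inhibition above the mean of all tested compounds plus 3 SD, set per campaign, cut at about 25% in these data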
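Material: recombinant human TDP2; quantity: TDP2 enzyme at 120 nM final; medium: Tris-HCl pH 7.5 with MgCl2; compound: single concentration, 12.8 µM nominal, with 1% DMSO; incubation: 2 h enzyme incubation at 37 °C; signal: epi absorbance; measure: percent inhibition; benchmarks: high control without enzyme, low control DMSO plus TDP2; repeats: singlicate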
Each line names hits and unclear results; the compound was inactive in the other large screens. Shown are actives, neighbours in structure and some others; about 1.9% of the full set was active somewhere.

NC(=O)C1CC(=O)N(c2ccc(OCc3c(F)cccc3Cl)cc2)C1 (centres undefined)	none
Cc1ccc(C(C)C)cc1S(=O)(=O)Nc1ccncc1	UHRF1 MBD2 ctr 28
COc1ccc(S(=O)(=O)Cc2ccc(C(=O)O)o2)cc1	none
COC(=O)c1cc2c(c3c4cc(OC)ccc4n(S(=O)(=O)c4ccc(OC)cc4)c13)C(=O)N(Cc1ccc(C(F)(F)F)cc1)C2	none
COc1cccc(OC)c1C(=O)Oc1ccc2c(c1)O/C(=C\c1ccncc1)C2=O	UHRF1 MBD2 ctr 36.6
O=C(Cn1nc(-c2ccccc2)ccc1=O)NCCc1ccc(F)cc1	none
CCOc1cc(C(=O)NC(C)CC)cc(OCC)c1OCC (centres undefined)	UHRF1 MBD2 ctr 26.9
Cc1ccc(S(=O)(=O)N2CCCCC2)cc1NC(=O)COC(=O)c1ccc(O)cc1	UHRF1 MBD2 ctr 34.3
Cc1cccc(Cn2cc(COC(=O)N3CCOCC3)nn2)c1	none
O=C(COc1ccc([N+](=O)[O-])cc1)Nc1cc(S(=O)(=O)N2CCCCC2)ccc1N1CCCCC1	UHRF1 MBD2 ctr 22.2
Cc1ccc(F)cc1C(=O)N1CCOCC1c1cc(C(=O)Nc2ccccc2)no1 (centres undefined)	UHRF1 MBD2 ctr 32.8
COc1ccc(NC(=S)Nc2ncccc2C)c(OC)c1	UHRF1 MBD2 ctr 25
COc1ccc(-c2cc(=O)[nH]c(=O)[nH]2)cc1	none
Cc1onc(-c2c(Cl)cccc2Cl)c1C(=O)OCC(=O)c1ccccc1	UHRF1 MBD2 ctr 52
CC(=O)Nc1ccc(S(=O)(=O)NCCSc2ccccn2)cc1	UHRF1 MBD2 ctr 20.9
COc1ccc(NC(=O)c2oc3ccccc3c2NC(=O)c2ccc(OC)c(OC)c2)c(OC)c1	none
Cc1ccc(OCCN2CCOCC2)cc1C	none
COCCNC(=O)CN(C(=O)Cn1nnc2ccccc21)c1ccc(F)c(Cl)c1	UHRF1 MBD2 ctr 81
O=C(OC12CCCN(C1)/C(=C/c1cccnc1)C2)c1ccc(F)cc1 (centres undefined)	none
C=C[C@H]1CN2CCC1C[C@H]2[C@H](O)c1ccnc2ccc(OC)cc12 (some centres undefined)	none
O=C(Nc1ccc(NC(=O)c2cc([N+](=O)[O-])ccc2N2CCOCC2)cc1)c1cccs1	UHRF1 MBD2 ctr 23
O=C1CC(c2ccccc2)CC(O)=C1C=NC1CCCC1 (centres undefined)	UHRF1 MBD2 ctr 48
CN(c1cccnc1)c1ccc(NC(=O)Cc2c[nH]c3ccccc23)cc1Br	none
CCOC(=O)N1CCN(C(=O)C[C@@H]2C(=O)N(Cc3ccc(OC)cc3)C3=CCN(C(=O)OC(C)(C)C)C[C@]32C(=O)OCC)CC1	none
O=S(=O)(c1ccc(Br)cc1)N1CCCN(Cc2cccc(F)c2)CC1	UHRF1 MBD2 ctr 62.3
C[C@@H]1C=CCCO[C@]12C(=O)N(Cc1ccccc1C(F)(F)F)c1ccccc12	none
NS(=O)(=O)c1ccc(N/C=C\C(=O)c2ccc3ccccc3c2)cc1	UHRF1 MBD2 ctr 22
COC(=O)c1cc2c(c3c4cc(C)ccc4n(S(=O)(=O)c4cccc(C)c4)c13)C(=O)N(Cc1ccc(C(F)(F)F)cc1)C2	none
O=C(NCCSc1c[nH]c2ccccc12)C1CC1	UHRF1 MBD2 ctr 45.3
COc1ccc(C(=O)Nc2ccc(NC(=O)c3ccco3)cc2)cc1	none
O=C(NCc1ccccc1)[C@@H]1CCCN1C(=O)[C@H]1CCCN1C(=O)c1ccc(OC(F)(F)F)cc1	none
Cc1ccc(S(=O)(=O)Cc2ccc(C(=O)O)o2)cc1	UHRF1 MBD2 ctr 21.7
Cn1c(CN2CCCC2)c(C#N)c2ccccc21	UHRF1 MBD2 ctr 65.2
CCC1CCc2sc(C(=O)N(C)CC(=O)Nc3cccc(OC)c3)cc2C1 (centres undefined)	UHRF1 MBD2 ctr 66
O=C(NNC(=O)C1CCN(S(=O)(=O)c2ccc(Cl)cc2)CC1)c1ccccc1	none
COc1cc(C(=S)N2CCCCC2)ccc1OCC(=O)N1CCCC1	none
C[C@@H]1COc2cc(N3CCCC3)ccc2S(=O)(=O)N1	UHRF1 MBD2 ctr 21
CN1CCN(c2ccc(NC(=O)c3ccc(-c4ccccc4F)o3)cc2)CC1	UHRF1 MBD2 ctr 37
COc1ccc(CN2C[C@@]3(O)CC[C@@H](O)[C@@H](OC)[C@@H]3[C@@](C)(O)[C@@H]2CC=C(C)C)cc1	none
S=C(NCc1ccco1)Nc1cc(-c2ccccc2)[nH]n1	UHRF1 MBD2 ctr 28.9
O=C(NN=C1CCN(Cc2ccccc2)CC1)c1ccccc1	none
CS(=O)(=O)c1sc2nc(-c3cccs3)cc(-c3ccccc3)c2c1N	LEDGF integ inh 20
N#Cc1c(NC(=O)c2ccccc2Cl)n(Cc2ccccc2)c2nc3ccccc3nc12	LEDGF integ inh 15.7, TDP2 absorb 80.7
O=C(Nc1nc(-c2ccco2)c(-c2ccco2)s1)c1cnccn1	UHRF1 MBD2 ctr 40, LEDGF integ inh 48
CN(C(=O)CCc1nnc(CCCCc2ccccc2)o1)C1CCOCC1	none
COc1cccc(-c2nnn(CCC(=O)O)n2)c1	none
C#CCOCCOCCOCCNc1nc(N2CCN(C(=O)CCCCCCCCCCNC(=O)[C@H](CO)n3cc(CCCSC)nn3)CC2)nc(N2CCN(C(=O)CCCCCCCCCCNC(=O)[C@H](CCCCN)n3cc(CCO)nn3)CC2)n1	UHRF1 MBD2 ctr 25
Cc1ccc(-c2nc3c4ccccc4ccn3c2Cc2ccccc2)cc1	UHRF1 MBD2 ctr 21
CN1C(=O)c2cc(NC(=O)C3CCCCC3)ccc2OC[C@H]2O[C@@H](CC(=O)NC3CCCC3)CC[C@H]21	none
COC(=O)C1C(O)=C(C=Nc2ccccc2)C(=O)CC1(C)C (centres undefined)	none
CCc1nnc(N/N=C/c2c(C)[nH]c3ccccc23)n1N	LEDGF integ inh 68.4, TDP2 absorb 59.3
CN(Cc1ccccc1)C(=O)OCc1cn(Cc2ccccc2F)nn1	none
COc1ccc(S(=O)(=O)N/N=C(/C)c2ccncc2)cc1	UHRF1 MBD2 ctr 27
CCOc1ccccc1C1NC(=O)NC(C)=C1C(=O)OC1CCCCC1 (centres undefined)	UHRF1 MBD2 ctr 80.9
COc1ccc2cc3c(nc2c1)OCC3	UHRF1 MBD2 ctr 21

Screening results as filed in PubChem.
